Compound activity as filed in PubChem.
Ba/F3 V617F tox: reduce viability of Ba/F3 cells dependent on JAK2V617F; Ba/F3 EpoR-JAK2V617F viability, ATP luminescence; inhibition, % at 5.6 µM; actives 1.1% (n = 220,000); AID 1446;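 active = inhibition above the campaign mean plus 3 SD over all tested compounds, cut at about 24% in these data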;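 also: cytokine-independent growth of Ba/F3 cells driven by EpoR plus mutant JAK2; 0% = DMSO-treated cells and 100% = JAK inhibitor I control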
MT stabilize HCS: microtubule stabilization, imaging screen | % tubulin-high responders, % at 10 µM | AID 2205 | actives 0.83% (n = 200,000) | HeLa tubulin immunostaining HCS, 24 h; share of cells brighter than vehicle mean+2SD;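 active = plate Z-score above 3 for both tubulin-high and condensed-nucleus cell shares, with cell loss under 80%, at 10 µM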;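 also: anti alpha tubulin signal scored within the nucleus-defined area of each cell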
bCat nuc transl: alters nuclear translocation of beta-catenin in HeLa cells; immunofluorescence imaging; nuclear translocation activity, % at 5 µM; actives 0.3% (n = 190,000);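 active = nuclear translocation activity above 50% at 5 µM, with a well cell count of 50 or more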;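 also: per-cell ratio of nuclear to cytoplasmic median beta-catenin stain intensity; plate controls were DMSO negative control for no effect and GSK-3 inhibitor IX positive control for full effect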
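Assay system: human HeLa cells, native beta-catenin; doses: 5 µM primary, 0.02–20 µM confirmation; incubation: compound treatment 24 h, 37°C, 5% CO2; technique: fluorescence imaging of beta-catenin antibody stain plus DAPI; measure: % activation, nuclear-to-cytoplasmic median beta-catenin signal ratio per cell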
APP 5UTR inh: APP translation inhibition; SH-SY5Y APP 5'UTR-luciferase reporter, luminescence; inhibition, % at 2 µM; actives 0.82% (n = 190,000); AID 1285;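 active = inhibition above a set limit, derived from the sample mean plus 3 SD, cut at about 45% in these data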
IEC-6 tox: IEC-6 cytotoxicity, counter-screen for KLF5 inhibitors; actives 0.78% (n = 290,000); AID 1825; inhibition, % at 5 µM; luminescence viability; in the data active = inhibition above about 22%;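 also: 0% = plate median of test compound wells and 100% = cytotoxic reference compound wells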
BaF3 parental: counter-screen for JAK2V617F inhibitors: parental Ba/F3 viability inhibitors; inhibition, % at 5.6 µM; actives 1.1% (n = 220,000); AID 1486; CellTiter-Glo ATP luminescence;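 active = inhibition above a per-campaign cutoff, the mean inhibition of all tested compounds plus 3 SD, cut at about 27% in these data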;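 also: 0% = DMSO wells and 100% = JAK Inhibitor I control wells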
Active calls of the source: *; . = no result shown. Shown are actives, neighbours in structure and some others; about 2.2% of the full set was active somewhere.

SMILES | Ba/F3 V617F tox | MT stabilize HCS | bCat nuc transl | APP 5UTR inh | IEC-6 tox | BaF3 parental
CCc1ccc(NC(=O)CSc2nc3ccccc3c(=O)n2CCCC(=O)N2CCCC2)cc1 | 0 | 27* | . | -8 | 0 | 4
COC(=O)N=Nc1c(O)[nH]c2ccc(Br)cc12 | 0 | . | -2 | . | -4 | -10
CC(OC(=O)CCC(=O)N1CCN(S(=O)(=O)c2ccc3ccccc3c2)CC1)C(=O)NC(N)=O (centres undefined) | . | . | . | . | -4 | .
CCOC(=O)c1ccc(NC2c3ccccc3C(=O)N2c2cccnc2)cc1 (centres undefined) | 20 | 3 | 0 | -50 | 20 | 27*
O=C(COc1ccc([N+](=O)[O-])cc1)NCc1cccnc1 | 1 | 2 | -3 | -25 | -2 | 10
CC(NCc1ccccc1)C1COc2ccccc2O1 (centres undefined) | -1 | 1 | . | -19 | -7 | 2
Cc1cc(OC(=O)c2ccccc2C)c([N+](=O)[O-])c(=O)[nH]1 | . | . | . | . | -3 | .
CN(C)c1ccc(/C=C/c2cc[n+](C)cc2)cc1 | 94* | 3 | . | -18 | 6 | 71*
Cc1ccc(S(=O)(=O)NCCCN2CCOCC2)cc1C | -1 | 2 | 1 | -3 | -4 | 2
COc1ccc(C(CNc2nc(-c3cccnc3)nc3ccccc23)N(C)C)cc1 (centres undefined) | . | . | . | . | 3 | .
C#CC[N+](C)(C)CCCCCCCCCC | 79* | 6 | 8 | -4 | 21 | 79*
Cc1onc(-c2ccccc2)c1C(=O)NC(=S)NNC(=O)c1ccc(O)cc1O | 98* | 3 | 4 | 27 | -5 | 72*
COc1ccc(Nc2oc(COc3ccc(Cl)cc3)nc2C#N)cc1 | 3 | 3 | . | -4 | -2 | 2
CCN(C(=S)NC(=O)CCc1ccccc1)c1ccccc1 | -1 | 4 | . | 9 | 12 | 2
C#CC[N+](C)(C)CCCCCCCC | 66* | 10 | 4 | -16 | 3 | 43*
Cc1ccc(C(=O)NCCNC(=O)c2cccnc2)cc1 | . | . | . | . | 2 | .
O=C(N/C(=C\c1ccccc1)C(=O)N1CCOCC1)c1ccccc1Cl | . | . | . | . | -8 | .
Cn1nc(C(C)(C)C)cc1C(=O)NCc1ccc(N2CCCC2=O)cc1 | 58* | 4 | -1 | -16 | 11 | 93*
O=C(Cn1ccc([N+](=O)[O-])n1)N1CCCCC1 | -2 | 5 | -1 | 0 | 4 | 43*
CCn1c(SCc2ccccc2)nnc1-c1cccs1 | 41* | 2 | 3 | -12 | -11 | 42*
Cc1ccc(C)c(N(CC(=O)NC2CCCC2)S(=O)(=O)c2ccccc2)c1 | . | . | . | . | -8 | .
O=C(NC(=S)Nc1ncc(Br)cc1Br)c1ccccc1 | . | . | . | . | -3 | .
O=c1[nH]c(-c2cccnc2)nc2sc(-c3ccccc3)cc12 | -2 | 20* | 120* | 75* | 4 | 6
C#CC[N+]1(CC#Cc2ccc(C)cc2)CCCCC1 | 69* | 2 | -3 | 1 | -3 | 66*
CCCCCCCC[n+]1cccc2c3ccccc3ccc21 | 100* | 2 | . | 20 | 45* | 85*
SMILES | Ba/F3 V617F tox | MT stabilize HCS | bCat nuc transl | APP 5UTR inh | IEC-6 tox | BaF3 parental
CCOC(=O)c1c2ccc(OCC(=O)N/N=C/c3ccc(Cl)cc3)cc2n2ccccc12 | 1 | 15 | -2 | 0 | 0 | 9
CCCCCCCNC1=CC(=O)CC(c2ccccc2)C1 (centres undefined) | 28* | 12* | 16 | -11 | -1 | 36*
C=CCNC(=O)CSc1cc([N+](=O)[O-])cc(S(=O)(=O)Cc2ccccc2)c1 | -5 | 1 | -1 | -1 | 2 | 38*
CCC(=O)Nc1nonc1-c1nc2ccccc2n1Cc1ccccc1 | -5 | 15 | 1 | 3 | -9 | -2
COc1cc2c(cc1OC)C(c1cccs1)N(C(=O)c1ccncc1)CC2 (centres undefined) | -2 | 23* | 32 | -10 | 3 | -1
COc1ccc2nc(NCc3ccccc3)[nH]c2c1 | 1 | 43* | 12 | -18 | 5 | 6
O=C(NCCCN1CCN(c2cccc(Cl)c2)CC1)c1ccc(N2CCCC2=O)cc1 | -3 | 2 | -4 | 67* | -5 | 4
O=C(NN1CCOCC1)c1ccc(Cl)cc1[N+](=O)[O-] | . | . | . | . | -3 | .
CCSc1oc(-c2ccco2)nc1S(=O)(=O)c1ccc(C)cc1 | . | . | . | . | -7 | .
Cc1ccc(NC(=O)c2cc(N3C(=O)C=CC3=O)ccc2N2CCOCC2)cc1Cl | -1 | 4 | . | 77* | -5 | 3
Cc1cc(C)n(-c2nc(Nc3ccccc3C(F)(F)F)nc(-n3nc(C)cc3C)n2)n1 | -2 | 2 | 2 | 42 | 39* | 5
